NR2E3 ag-1: inhibitors of NR2E3-RetCOR corepressor binding, primary screen, NR2E3 agonist project, biochemical, TR-FRET, GST-NR2E3, biotin-RetCOR; hit rate 0.12% among 320,000; inhibition of corepressor binding, % at 4.78 µM; Photoreceptor-specific nuclear receptor (Homo sapiens), Q9Y5X4; 1536-well;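 active means percent inhibition above the cutoff of mean plus 3 SD of all tested compounds, set per screening campaign, cut at about 20% in these data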;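 further: 0% = DMSO wells and 100% = biotin wells as full block of FRET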
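Test system – NR2E3–RetCOR corepressor complex · Quantity – NR2E3 fusion 1.35 nM · Buffer or medium – Tris pH 7.5 · Incubation – Compound–protein incubation for 5 h at 4 °C · Technique – TR-FRET, Eu(K)-anti-GST donor, streptavidin-D2 acceptor, ex 340, em 617/671 nm · Evaluation – percent inhibition of 671/617 nm emission ratio versus biotin and DMSO controls · Plate – 1536-well format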
NR2E3 ag-2: NR2E3 agonists in two-hybrid cells, primary screen, cell-based, luminescence, CHO-S, Gal4-NCOR/VP16-NR2E3; hit rate 0.35% among 360,000; Photoreceptor-specific nuclear receptor (Homo sapiens), Q9Y5X4; luciferase; AID 602229, 2012; inhibition of corepressor binding, % at 3.98 µM;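 active means inhibition above the mean of all tested compounds plus 3 SD, cut at about 70% in these data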;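 further: 0% = DMSO with NR2E3 transfected cells and 100% = cells lacking NR2E3 construct; higher means lower luciferase signal from less NR2E3 corepressor binding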
Furin inhibitor: human furin inhibitors, primary screen, biochemical, fluorescence intensity | P09958 | purified furin, fluorogenic substrate cleavage | inhibition, % at 20 µM or 30 µM | hit rate 0.061% among 220,000; in the data active means inhibition above about 25%
Target sequence (P09958 108-714 limits assumed): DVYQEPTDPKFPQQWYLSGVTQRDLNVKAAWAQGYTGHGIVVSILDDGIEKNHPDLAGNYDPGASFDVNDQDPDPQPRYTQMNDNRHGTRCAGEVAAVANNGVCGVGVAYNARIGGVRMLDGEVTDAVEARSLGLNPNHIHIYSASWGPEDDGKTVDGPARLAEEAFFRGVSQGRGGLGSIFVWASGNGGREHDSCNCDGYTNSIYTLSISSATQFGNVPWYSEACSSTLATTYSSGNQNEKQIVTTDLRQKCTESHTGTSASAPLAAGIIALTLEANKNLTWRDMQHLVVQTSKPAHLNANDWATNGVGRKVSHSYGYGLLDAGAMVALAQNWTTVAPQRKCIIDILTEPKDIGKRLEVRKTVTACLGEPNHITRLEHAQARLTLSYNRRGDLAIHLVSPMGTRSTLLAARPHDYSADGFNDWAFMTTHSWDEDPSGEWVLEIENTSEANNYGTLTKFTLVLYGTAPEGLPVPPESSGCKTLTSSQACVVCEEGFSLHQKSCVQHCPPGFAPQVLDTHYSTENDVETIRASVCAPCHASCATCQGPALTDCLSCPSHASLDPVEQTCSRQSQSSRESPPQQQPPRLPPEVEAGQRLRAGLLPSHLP
JMJD2C inh: inhibitors of GASC-1 histone demethylase, primary screen, biochemical, fluorescence, DELFIA europium. inhibition, % at 2.35 µM. GST-JMJD2C(1-420) H3K9me3 demethylation. hit rate 0.069% among 330,000. Lysine-specific demethylase 4C (Homo sapiens), Q9H3R0;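 active means more than half of a compound's replicate wells show inhibition beyond 50%, single wells judged on their own value; inconclusive means some, but no more than half, of replicates pass 50% inhibition; inactive means no replicate passes 50% inhibition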;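 further: signal counts dimethyl H3K9 product captured on neutravidin plate; 0% = median of DMSO wells and 100% = 0.3 times that DMSO median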
EP2 modulator: EP2 receptor modulators, cAMP readout, primary screen, cell-based, HTRF cAMP, PGE2 stimulation | Prostaglandin E2 receptor EP2 subtype (Homo sapiens), P43116 | EP2-expressing cells, cAMP HTRF FRET, PGE2 co-stimulation | induction, % at 25 µM | hit rate 0.83% among 260,000 | AID 940, 2007;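 active means compounds whose cAMP rise, as percent of the full-agonist control response, exceeds 60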;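 further: rat C6 glioma line stably carrying human EP2 under a CMV promoter; the protocol text gives 20 µM as final concentration; 100% = response of wells given 1 µM PGE2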
PGE2 EP2 inh: human EP2 receptor antagonists, primary screen, TR-FRET cAMP, C6 glioma cells | inhibition, % at 25 µM | C6 glioma cells expressing human EP2; cells stimulated with saturating PGE2 | AID 1422, 2008 | hit rate 0.52% among 260,000;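 active means percent inhibition above 40 after rounding to a whole number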;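 further: rat C6 glioma host cells with rolipram phosphodiesterase inhibitor present; the protocol text gives 20 µM as final concentration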
Numbers without * were called inactive; ? = inconclusive; / = no result given. An excerpt weighted towards active compounds, which were near 1.3% of everything screened.

SMILES	NR2E3 ag-1	NR2E3 ag-2	Furin inhibitor	JMJD2C inh	EP2 modulator	PGE2 EP2 inh
N=C(N)SCc1ccccc1Cl	-3	-22	-18	-2	0	7
CCC(C)(C)n1nnnc1C(c1cc2cc(C)cc(C)c2[nH]c1=O)N1CCCC(C)C1 (stereo unspecified)	/	/	/	/	86*	10
COC(=O)c1ccccc1NC(=O)CSc1nnc(-c2ccncc2)n1-c1ccc(OC)cc1	/	/	/	/	20	6
Cc1nc(C)c(C(=O)NCc2ccc(Cl)cc2)o1	6	4	-1	52	0	6
CC(C)(C)c1cc(CN(CCO)CCO)c(O)c(C(C)(C)C)c1	-1	-5	-18	4	1	8
CC1CCN(C(=O)C(Cc2ccccc2)n2cccc2)CC1 (stereo unspecified)	-2	-21	-26	0	6	11
N#C/C(=N\Nc1cccc(Cl)c1)C(=O)c1ccccc1	5	102*	-21	-6	-2	9
O=S(=O)(NCc1cn2ccsc2n1)c1ccc(Oc2ccccc2)cc1	-1	88*	-22	2	-11	13
O=C(Cc1ccc(Cl)cc1)Nc1ncc([N+](=O)[O-])s1	/	-37	-11	-22	-41	3
O=C(CN(Cc1ccc(Br)cc1)S(=O)(=O)c1ccccc1)NCc1cccnc1	0	-19	/	-2	/	/
c1ccc(-c2nnc(CN3CCN(C(c4ccccc4)c4ccccc4)CC3)o2)cc1	0	-18	-19	-5	61*	10
Oc1nc(Nc2ccccc2)sc1/C=C1\C=Nc2ccccc21	2	-78	-5	-9	-64	72*
OC[C@@H]1O[C@H](N2CCN([C@@H]3O[C@H](CO)[C@@H](O)[C@H](O)[C@H]3O)CC2)[C@@H](O)[C@H](O)[C@H]1O	/	/	/	/	15	49*
O=C(NC1CCCCC1)c1ccc(S(=O)(=O)NCc2cccs2)cc1	/	/	/	/	-21	9
Cc1cc2ccccc2nc1SCC(=O)NC(C)(C)C	/	/	/	/	87*	7
O=C(Cc1ccc([N+](=O)[O-])cc1)N1N=C2CCCCC2C1(O)C(F)(F)F (stereo unspecified)	0	10	1	-22	72*	3
CC(C)(C)n1nnnc1C(c1cccs1)N(Cc1cccnc1)Cc1ccco1 (stereo unspecified)	1	-19	-26	3	24	3
O=C(N/N=C/c1cn(-c2cccs2)nc1-c1ccccc1)c1ccccc1Cl	-1	-47	-13	-4	-27	7
Cc1cc(O)c2c(c1O)C(=O)c1c(O)cc(C)c(O)c1C2=O	/	/	/	/	16	7
CCC(Oc1ccccc1)C(=O)Nc1nc(C)cs1 (stereo unspecified)	/	/	/	/	6	10
C[C@@H](NC(=O)/C(C#N)=C/c1ccc(O)c(O)c1)c1ccccc1	5	-16	/	-1	23	17
O=C(O)C[C@H](NC(=O)CP(=O)(O)O)C(=O)O.[NH-][C@@H]1CCCC[C@H]1[NH-].[Pt]	/	/	/	/	9	40*
C/C(=N\N(c1ccccc1)c1ccccc1)c1ccco1	4	7	-14	5	62*	3
Cc1ccccc1C1(O)CCN(C(=O)c2cnc(C(C)(C)C)nc2)CC1	/	/	/	/	-36	7
Cc1nc2ccc3nc(NC(=O)c4ccc5c(c4)OCCO5)sc3c2s1	-160	-36	-17	12	4	52*
COc1ccc(CCNC(=O)c2ccc(-c3ccccc3Cl)o2)cc1OC	/	/	/	/	-87	62*
Cc1ccccc1OC1C(=O)N(C2CCCC2)C1c1ccc2c(c1)OCO2 (stereo unspecified)	/	/	/	/	61*	9
CN(C)[C@H]1C(=O)C(C(=O)NCN2CCCC2)=C(O)[C@@]2(O)C(=O)C3=C(O)c4c(O)cccc4[C@](C)(O)[C@H]3C[C@H]12	/	/	/	/	7	44*
COc1ccc(/C=C2/C(=O)NN(c3ccc(I)cc3)C2=O)cc1OC	/	/	/	/	-85	8
